According to ChEMBL document CHEMBL3792358, “Computer-aided identification of new histone deacetylase 6 selective inhibitor with anti-sepsis activity” (Eur J Med Chem, 2016):
Activity calls are given as the source filed them. The rule behind the calls is not given here.

Assays:
Histone deacetylase [1] = type: cell-based, Homo sapiens; conditions: hela
[2] = target: Histone deacetylase (Homo sapiens) (UniProt Q13547+O15379+Q9UBN7+Q92769+Q9UQL6+Q8WUI4+Q9BY41+Q96DB2+P56524+Q9UKV0+Q969S8); assay: Competitive inhibition of HDAC in human HeLa cells using Boc-acetyl-lysine-AMC as substrate at 25 to 50 uM incubated for 30 mins in dark by Lineweaver-Burk plot analysis; type: cell-based
Histone deacetylase [3] = assay: Inhibition of HDAC in human HeLa cells using Boc-acetyl-lysine-AMC as substrate incubated for 24 hrs by fluorometric assay; type: cell-based
HeLa = assay: Cytotoxicity against human HeLa cells by MTS assay; type: cell-based
RAW264.7 [4] = assay: Antiinflammatory activity in mouse RAW264.7 cells assessed as inhibition of LPS-induced NO production at 0.5 to 2.5 uM relative to control; type: functional
RAW264.7 [5] = assay: Antiinflammatory activity in mouse RAW264.7 cells assessed as inhibition of LPS-induced TNF-alpha production at 0.5 to 2.5 uM relative to control; type: functional
RAW264.7 [6] = assay: Antiinflammatory activity in mouse RAW264.7 cells assessed as inhibition of LPS-induced IL-6 production at 0.5 to 2.5 uM relative to control; type: functional
Mus musculus [7] = assay: Anti-sepsis activity in ICR mouse model of LPS-induced endotoxemia assessed as increase in survival rate at 20 mg/kg, ip administered 2 hrs before and immediately after LPS injection measured up to 10 days; type: functional
Method in brief: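 Male ICR mice (27–29 g), LPS from E. coli O111:B4. Dosing was i.p. in vehicle (5% DMSO in saline) at 5, 10 or 20 mg/kg, given 2 h before and immediately after LPS. Groups were vehicle control, LPS, and LPS plus drug. Survival was followed up to 10 days and compared by log-rank analysis.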

Mus musculus [8] = assay: Antiinflammatory activity in ICR mouse model of LPS-induced endotoxemia assessed as inhibition of LPS-induced TNF-alpha mRNA expression in liver at 10 mg/kg, ip administered 2 hrs before and immediately after LPS injection by RT-PCR method; type: functional, organism-based
Method in brief: (§1)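 Male ICR mice (27–29 g) given LPS; drug i.p. in 5% DMSO/saline 2 h before and immediately after LPS. Liver collected 6 h after LPS. Total RNA extracted and reverse-transcribed to cDNA; TNF-α and IL-6 mRNA measured by real-time RT-PCR relative to vehicle control.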

Mus musculus [9] = assay: Antiinflammatory activity in ICR mouse model of LPS-induced endotoxemia assessed as inhibition of LPS-induced IL-6 mRNA expression in liver at 10 mg/kg, ip administered 2 hrs before and immediately after LPS injection by RT-PCR method; type: functional, organism-based
Method in brief: as §1

[10] = target: T1, Protein deacetylase HDAC6 (Homo sapiens, UniProt Q9UBN7); assay: Inhibition of recombinant human HDAC6 using Fluor de Lys-SIRT1 as substrate incubated for 15 mins by fluorescence assay
T1 sequence (Q9UBN7 whole entry): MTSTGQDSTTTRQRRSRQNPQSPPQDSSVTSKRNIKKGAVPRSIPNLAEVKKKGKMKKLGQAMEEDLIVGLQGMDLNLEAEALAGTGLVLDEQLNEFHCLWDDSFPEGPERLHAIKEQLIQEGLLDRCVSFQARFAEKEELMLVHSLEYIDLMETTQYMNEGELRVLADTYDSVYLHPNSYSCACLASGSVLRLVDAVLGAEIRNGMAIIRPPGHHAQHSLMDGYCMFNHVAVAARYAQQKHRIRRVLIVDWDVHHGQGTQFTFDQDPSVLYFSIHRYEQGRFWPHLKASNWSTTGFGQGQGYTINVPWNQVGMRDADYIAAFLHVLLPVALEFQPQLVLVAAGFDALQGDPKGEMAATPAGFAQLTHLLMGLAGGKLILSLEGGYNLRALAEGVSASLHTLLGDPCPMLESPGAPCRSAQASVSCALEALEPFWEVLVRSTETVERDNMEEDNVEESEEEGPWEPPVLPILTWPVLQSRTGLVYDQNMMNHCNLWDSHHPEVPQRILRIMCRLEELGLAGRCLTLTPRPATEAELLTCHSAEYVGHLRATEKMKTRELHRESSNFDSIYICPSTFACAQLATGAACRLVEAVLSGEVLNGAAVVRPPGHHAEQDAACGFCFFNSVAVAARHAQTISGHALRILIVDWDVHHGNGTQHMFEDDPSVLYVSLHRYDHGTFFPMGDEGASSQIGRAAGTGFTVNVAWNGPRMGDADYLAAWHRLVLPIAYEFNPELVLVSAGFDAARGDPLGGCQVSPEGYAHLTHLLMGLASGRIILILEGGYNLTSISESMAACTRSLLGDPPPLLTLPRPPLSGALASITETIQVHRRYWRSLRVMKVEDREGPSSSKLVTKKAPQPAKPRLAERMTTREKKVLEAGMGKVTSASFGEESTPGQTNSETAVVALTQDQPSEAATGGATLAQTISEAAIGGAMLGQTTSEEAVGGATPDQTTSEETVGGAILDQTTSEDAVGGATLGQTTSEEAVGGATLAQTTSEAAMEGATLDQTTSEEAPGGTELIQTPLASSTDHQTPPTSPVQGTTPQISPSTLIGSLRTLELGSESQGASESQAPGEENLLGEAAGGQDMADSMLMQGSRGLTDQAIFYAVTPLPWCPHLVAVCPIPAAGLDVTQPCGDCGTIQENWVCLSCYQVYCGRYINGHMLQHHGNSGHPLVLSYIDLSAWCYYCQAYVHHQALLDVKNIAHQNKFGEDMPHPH

Histone deacetylase 1 [11] = target: T2, Histone deacetylase 1 (Homo sapiens, UniProt Q13547); assay: Inhibition of full length human recombinant C-terminal FLAG-His-tagged HDAC1 (1 to 482 residues) expressed in Sf21 cells using RHK-K(Ac)-AMC as substrate incubated for 60 mins by fluorescence assay
Histone deacetylase 2 = Histone deacetylase 2 (Homo sapiens, UniProt Q92769); assay: Inhibition of full length human recombinant C-terminal GST-tagged HDAC2 (1 to 488 residues) expressed in insect cells using RHK-K(Ac)-AMC as substrate incubated for 60 mins by fluorescence assay
Histone deacetylase 7 = target: T3, Histone deacetylase 7 (Homo sapiens, UniProt Q8WUI4); assay: Inhibition of human recombinant N-terminal GST-tagged HDAC7 (518 to 991 residues) expressed in insect cells using Boc-K(TFA)-AMC as substrate incubated for 60 mins by fluorescence assay
T3 sequence (Q8WUI4 whole entry): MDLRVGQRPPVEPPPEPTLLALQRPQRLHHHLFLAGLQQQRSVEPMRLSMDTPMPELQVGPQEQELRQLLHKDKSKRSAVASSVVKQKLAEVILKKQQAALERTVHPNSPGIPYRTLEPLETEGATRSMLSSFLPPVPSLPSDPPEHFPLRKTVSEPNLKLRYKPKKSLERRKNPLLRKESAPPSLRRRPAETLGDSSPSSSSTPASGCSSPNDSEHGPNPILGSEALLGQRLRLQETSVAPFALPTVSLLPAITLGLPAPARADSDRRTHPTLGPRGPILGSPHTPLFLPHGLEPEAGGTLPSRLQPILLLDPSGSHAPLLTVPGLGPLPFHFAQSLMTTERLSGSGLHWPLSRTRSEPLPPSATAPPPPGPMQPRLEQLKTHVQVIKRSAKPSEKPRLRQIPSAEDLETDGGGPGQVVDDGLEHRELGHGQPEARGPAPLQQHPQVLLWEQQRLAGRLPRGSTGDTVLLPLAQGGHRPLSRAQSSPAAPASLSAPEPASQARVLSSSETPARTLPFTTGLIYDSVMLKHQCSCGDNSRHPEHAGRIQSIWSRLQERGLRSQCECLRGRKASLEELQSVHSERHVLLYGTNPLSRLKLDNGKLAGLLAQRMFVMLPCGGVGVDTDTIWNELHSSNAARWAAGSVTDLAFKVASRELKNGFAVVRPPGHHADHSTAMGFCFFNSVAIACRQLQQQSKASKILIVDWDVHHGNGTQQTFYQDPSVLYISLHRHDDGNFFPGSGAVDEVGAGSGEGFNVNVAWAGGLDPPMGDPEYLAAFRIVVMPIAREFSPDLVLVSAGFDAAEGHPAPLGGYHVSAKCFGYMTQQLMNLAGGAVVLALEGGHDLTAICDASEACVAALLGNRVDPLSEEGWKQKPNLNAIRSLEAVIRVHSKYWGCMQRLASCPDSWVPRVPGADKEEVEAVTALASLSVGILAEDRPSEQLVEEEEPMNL

Histone deacetylase 4 = Histone deacetylase 4 (Homo sapiens, UniProt P56524); assay: Inhibition of human recombinant N-terminal GST-tagged C-terminal His-tagged HDAC4 (627 to 1084 residues) expressed in insect cells using Boc-K(TFA)-AMC as substrate incubated for 60 mins by fluorescence assay
Histone deacetylase 5 = Histone deacetylase 5 (Homo sapiens, UniProt Q9UQL6); assay: Inhibition of human recombinant C-terminal His-tagged HDAC5 (657 to 1123 residues) expressed in insect cells using Boc-K(TFA)-AMC as substrate incubated for 60 mins by fluorescence assay
[12] = target: T1, Protein deacetylase HDAC6; assay: Inhibition of full length human recombinant N-terminal GST-tagged HDAC6 (1 to 1215 residues) expressed in sf9 cells using RHK-K(Ac)-AMC as substrate incubated for 90 mins by fluorescence assay
Histone deacetylase 8 = target: T4, Histone deacetylase 8 (Homo sapiens, UniProt Q9BY41); assay: Inhibition of human recombinant C-terminal His-tagged HDAC8 (1 to 377 residues) expressed in insect cells using RHK-K(Ac)-K(Ac)-AMC as substrate incubated for 60 mins by fluorescence assay
T4 sequence (Q9BY41 whole entry): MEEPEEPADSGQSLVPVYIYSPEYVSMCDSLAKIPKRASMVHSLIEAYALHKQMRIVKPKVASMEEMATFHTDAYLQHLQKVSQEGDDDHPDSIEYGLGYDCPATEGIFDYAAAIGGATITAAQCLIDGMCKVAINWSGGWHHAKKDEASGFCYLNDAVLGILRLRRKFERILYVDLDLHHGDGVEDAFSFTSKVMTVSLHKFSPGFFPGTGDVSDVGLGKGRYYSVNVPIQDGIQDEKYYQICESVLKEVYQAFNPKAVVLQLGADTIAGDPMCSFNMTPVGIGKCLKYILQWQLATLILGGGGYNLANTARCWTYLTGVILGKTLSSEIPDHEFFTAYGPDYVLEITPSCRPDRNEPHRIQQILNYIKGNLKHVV

Histone deacetylase 11 = target: T5, Histone deacetylase 11 (Homo sapiens, UniProt Q96DB2); assay: Inhibition of human recombinant N-terminal His-tagged HDAC11 (1 to 347 residues) expressed in insect cells/baculovirus expression system using RHK-K(Ac)-AMC as substrate by fluorescence assay
T5 sequence (Q96DB2 whole entry): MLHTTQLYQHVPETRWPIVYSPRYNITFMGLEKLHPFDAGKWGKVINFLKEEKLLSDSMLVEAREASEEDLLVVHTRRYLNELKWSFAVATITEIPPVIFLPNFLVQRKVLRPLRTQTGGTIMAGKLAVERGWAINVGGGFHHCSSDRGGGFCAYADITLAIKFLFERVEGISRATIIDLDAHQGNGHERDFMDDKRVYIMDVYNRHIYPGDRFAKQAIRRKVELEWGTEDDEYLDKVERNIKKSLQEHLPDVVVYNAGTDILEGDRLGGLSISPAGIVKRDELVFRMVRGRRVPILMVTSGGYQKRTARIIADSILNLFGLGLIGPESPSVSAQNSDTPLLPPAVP

Histone deacetylase 9 = Histone deacetylase 9 (Homo sapiens, UniProt Q9UKV0); assay: Inhibition of human recombinant HDAC9 using trifluoroacetyl lysine as substrate
[13] = target: T6, Polyamine deacetylase HDAC10 (Homo sapiens, UniProt Q969S8); assay: Inhibition of human recombinant HDAC10 using RHK-K(Ac)-AMC as substrate
T6 sequence (Q969S8 whole entry): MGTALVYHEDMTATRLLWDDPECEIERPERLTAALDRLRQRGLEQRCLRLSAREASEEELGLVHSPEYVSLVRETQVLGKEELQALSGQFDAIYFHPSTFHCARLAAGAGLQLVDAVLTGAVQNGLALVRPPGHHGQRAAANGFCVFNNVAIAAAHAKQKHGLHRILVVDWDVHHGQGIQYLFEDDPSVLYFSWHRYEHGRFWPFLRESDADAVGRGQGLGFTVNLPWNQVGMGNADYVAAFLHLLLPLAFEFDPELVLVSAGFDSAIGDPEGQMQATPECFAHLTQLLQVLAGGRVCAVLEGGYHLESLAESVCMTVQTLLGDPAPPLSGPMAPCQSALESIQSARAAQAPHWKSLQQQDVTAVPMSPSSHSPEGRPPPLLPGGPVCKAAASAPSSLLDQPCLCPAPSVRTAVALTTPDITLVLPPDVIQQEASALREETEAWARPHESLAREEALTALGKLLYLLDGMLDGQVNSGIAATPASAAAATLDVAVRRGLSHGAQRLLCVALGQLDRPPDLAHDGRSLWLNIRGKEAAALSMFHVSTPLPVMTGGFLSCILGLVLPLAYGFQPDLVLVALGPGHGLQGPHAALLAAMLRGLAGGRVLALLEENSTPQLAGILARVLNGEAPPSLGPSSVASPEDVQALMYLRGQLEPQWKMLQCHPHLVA

[14] = target: Histone deacetylase 3/Nuclear receptor corepressor 2 (HDAC3/NCoR2) (Homo sapiens, UniProt O15379); type: cell-based
Histone deacetylase 1 [15] = target: T2, Histone deacetylase 1
Histone deacetylase 1 [16] = target: T2, Histone deacetylase 1; conditions: HeLa, 10 uM

T2 sequence (Q13547 whole entry, the tested form may be a part): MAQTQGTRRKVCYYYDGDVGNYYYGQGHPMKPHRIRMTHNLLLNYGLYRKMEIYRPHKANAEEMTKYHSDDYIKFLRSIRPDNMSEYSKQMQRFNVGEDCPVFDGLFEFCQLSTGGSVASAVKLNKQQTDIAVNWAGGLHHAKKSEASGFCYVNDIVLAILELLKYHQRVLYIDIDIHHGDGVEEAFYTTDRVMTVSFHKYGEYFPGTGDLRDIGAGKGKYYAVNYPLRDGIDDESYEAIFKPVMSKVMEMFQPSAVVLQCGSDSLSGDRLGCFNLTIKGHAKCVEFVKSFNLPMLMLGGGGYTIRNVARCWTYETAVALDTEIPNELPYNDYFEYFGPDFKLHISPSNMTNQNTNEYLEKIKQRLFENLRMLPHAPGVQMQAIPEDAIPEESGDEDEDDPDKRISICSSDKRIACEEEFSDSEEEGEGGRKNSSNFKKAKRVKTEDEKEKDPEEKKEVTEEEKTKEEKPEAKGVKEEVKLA
Histone deacetylase 5, sequence (Q9UQL6 whole entry, the tested form may be a part): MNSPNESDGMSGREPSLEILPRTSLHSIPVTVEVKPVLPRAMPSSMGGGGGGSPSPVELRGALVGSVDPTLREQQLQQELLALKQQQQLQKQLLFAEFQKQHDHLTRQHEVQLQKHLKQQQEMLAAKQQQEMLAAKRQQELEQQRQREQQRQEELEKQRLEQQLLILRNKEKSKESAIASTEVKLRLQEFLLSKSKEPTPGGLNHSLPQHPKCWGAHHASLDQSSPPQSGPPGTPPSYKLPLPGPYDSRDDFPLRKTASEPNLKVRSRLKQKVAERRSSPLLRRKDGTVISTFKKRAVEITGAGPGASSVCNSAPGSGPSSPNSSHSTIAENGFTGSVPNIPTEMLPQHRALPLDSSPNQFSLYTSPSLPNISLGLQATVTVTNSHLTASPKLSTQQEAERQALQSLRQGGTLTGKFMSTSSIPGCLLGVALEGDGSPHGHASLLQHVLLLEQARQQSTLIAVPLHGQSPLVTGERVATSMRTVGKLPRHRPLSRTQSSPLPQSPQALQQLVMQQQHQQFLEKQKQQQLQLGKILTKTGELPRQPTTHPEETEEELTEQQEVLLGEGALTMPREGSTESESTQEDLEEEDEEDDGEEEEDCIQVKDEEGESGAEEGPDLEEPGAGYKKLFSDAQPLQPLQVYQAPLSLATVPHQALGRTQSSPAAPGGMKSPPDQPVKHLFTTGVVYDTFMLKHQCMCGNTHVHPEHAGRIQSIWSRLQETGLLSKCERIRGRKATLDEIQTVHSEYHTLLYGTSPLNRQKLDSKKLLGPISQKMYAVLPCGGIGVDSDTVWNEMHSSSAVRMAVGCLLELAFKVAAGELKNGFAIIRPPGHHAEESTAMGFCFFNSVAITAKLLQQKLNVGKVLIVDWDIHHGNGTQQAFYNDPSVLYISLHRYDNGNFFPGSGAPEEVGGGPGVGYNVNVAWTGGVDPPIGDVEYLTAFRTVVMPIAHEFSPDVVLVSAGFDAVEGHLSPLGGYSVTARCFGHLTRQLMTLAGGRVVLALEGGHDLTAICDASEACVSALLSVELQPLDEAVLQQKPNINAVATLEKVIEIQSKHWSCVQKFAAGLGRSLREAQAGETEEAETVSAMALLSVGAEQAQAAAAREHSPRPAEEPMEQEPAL
Histone deacetylase 4, sequence (P56524 whole entry, the tested form may be a part): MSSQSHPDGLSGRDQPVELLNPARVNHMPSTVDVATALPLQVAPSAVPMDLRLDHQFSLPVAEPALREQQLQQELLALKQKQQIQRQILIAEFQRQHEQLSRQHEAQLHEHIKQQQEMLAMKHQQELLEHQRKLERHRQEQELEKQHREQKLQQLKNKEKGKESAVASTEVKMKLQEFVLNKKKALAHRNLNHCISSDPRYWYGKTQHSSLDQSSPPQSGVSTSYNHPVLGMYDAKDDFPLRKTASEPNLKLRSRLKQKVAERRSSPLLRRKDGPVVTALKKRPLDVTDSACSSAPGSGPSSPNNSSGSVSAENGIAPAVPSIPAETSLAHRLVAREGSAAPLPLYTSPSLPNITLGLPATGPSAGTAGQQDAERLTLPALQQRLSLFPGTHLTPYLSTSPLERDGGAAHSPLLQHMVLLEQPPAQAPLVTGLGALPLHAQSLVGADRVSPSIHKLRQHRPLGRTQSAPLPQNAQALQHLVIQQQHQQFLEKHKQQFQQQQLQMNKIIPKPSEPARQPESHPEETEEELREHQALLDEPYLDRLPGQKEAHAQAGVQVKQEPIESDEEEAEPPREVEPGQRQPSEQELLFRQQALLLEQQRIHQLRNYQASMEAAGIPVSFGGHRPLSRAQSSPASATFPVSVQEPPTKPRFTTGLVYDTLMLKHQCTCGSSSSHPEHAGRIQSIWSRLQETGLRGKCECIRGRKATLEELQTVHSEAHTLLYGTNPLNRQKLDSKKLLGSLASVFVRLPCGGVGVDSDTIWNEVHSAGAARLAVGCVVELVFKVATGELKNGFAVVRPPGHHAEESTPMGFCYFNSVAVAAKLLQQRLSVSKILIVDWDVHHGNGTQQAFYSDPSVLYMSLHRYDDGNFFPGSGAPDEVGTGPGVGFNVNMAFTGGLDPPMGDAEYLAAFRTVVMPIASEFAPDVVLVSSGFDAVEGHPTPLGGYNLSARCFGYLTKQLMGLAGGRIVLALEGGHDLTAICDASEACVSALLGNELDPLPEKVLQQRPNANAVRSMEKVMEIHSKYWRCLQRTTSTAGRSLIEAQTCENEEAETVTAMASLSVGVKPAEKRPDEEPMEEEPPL
Histone deacetylase 2, sequence (Q92769 whole entry, the tested form may be a part): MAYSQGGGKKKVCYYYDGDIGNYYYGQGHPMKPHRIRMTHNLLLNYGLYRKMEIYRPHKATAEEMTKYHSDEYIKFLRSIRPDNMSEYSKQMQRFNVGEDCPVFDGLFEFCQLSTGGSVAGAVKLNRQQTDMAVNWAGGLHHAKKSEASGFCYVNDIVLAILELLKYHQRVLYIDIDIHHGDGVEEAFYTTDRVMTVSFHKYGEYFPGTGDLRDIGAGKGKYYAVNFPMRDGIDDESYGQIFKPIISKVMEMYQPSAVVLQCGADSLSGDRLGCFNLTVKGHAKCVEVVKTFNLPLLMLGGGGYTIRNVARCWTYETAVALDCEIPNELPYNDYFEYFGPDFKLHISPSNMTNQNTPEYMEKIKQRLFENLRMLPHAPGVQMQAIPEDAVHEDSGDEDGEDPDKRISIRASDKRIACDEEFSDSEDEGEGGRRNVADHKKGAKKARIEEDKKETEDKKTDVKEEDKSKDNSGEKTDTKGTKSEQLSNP
Histone deacetylase 9, sequence (Q9UKV0 whole entry): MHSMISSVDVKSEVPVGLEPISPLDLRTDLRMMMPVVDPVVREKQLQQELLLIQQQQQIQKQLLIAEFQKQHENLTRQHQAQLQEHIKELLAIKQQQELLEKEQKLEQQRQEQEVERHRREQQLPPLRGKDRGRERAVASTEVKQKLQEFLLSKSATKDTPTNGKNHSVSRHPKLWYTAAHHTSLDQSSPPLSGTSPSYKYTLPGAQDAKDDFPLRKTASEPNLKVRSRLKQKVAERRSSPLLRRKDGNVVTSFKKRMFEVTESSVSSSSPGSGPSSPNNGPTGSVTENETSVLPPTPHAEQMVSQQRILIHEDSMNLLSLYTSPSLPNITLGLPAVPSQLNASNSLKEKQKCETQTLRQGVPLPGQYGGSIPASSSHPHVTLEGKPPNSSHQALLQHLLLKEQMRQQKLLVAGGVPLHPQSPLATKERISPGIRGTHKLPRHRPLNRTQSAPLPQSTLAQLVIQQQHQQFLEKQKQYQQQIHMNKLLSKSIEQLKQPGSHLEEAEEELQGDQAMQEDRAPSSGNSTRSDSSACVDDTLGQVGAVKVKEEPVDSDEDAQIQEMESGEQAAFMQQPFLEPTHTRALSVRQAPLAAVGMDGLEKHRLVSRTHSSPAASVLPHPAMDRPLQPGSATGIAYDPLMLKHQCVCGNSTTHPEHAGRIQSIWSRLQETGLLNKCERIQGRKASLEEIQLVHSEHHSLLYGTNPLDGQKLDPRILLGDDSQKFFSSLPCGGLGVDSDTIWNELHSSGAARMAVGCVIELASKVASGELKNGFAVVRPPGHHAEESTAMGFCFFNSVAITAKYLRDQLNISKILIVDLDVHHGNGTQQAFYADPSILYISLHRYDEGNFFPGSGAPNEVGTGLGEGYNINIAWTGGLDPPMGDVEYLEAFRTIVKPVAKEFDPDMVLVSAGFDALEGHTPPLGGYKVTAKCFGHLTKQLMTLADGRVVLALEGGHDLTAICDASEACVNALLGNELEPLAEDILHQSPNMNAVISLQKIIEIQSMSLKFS

Compound: Cc1ncsc1CCn1cc(NC(=O)CCS/C=C\c2ccccc2)cn1
- IC50 (Histone deacetylase [1]): 29.8 µM
- inhibition [2]: Active

Compound: O=C(CCS/C=C/c1ccccc1)NO
- IC50 (Histone deacetylase [1]): 3.7 µM

Compound: O=C(CCS/C=C/c1ccccc1)NCCSCc1ccco1
- IC50 (Histone deacetylase [1]): 19.18 µM
- inhibition [2]: Active

Compound: O=C(CCCc1csc(/C=C/c2ccccc2)n1)NO
- IC50 (Histone deacetylase [3]): 0.37 µM
- IC50 (HeLa): 52 µM
- inhibition (INH) (RAW264.7 [4]): 50%
- inhibition (INH) (RAW264.7 [5]): 50%
- inhibition (INH) (RAW264.7 [6]): 50%
- IC50 (Histone deacetylase [1]): 1.48 µM
- Activity (Mus musculus [7]): 40%
- inhibition (Mus musculus [8]): Active
- inhibition (Mus musculus [9]): Active
- IC50 [10]: 0.199 µM
- IC50 (Histone deacetylase 1 [11]): > 10 µM
- IC50 (Histone deacetylase 2): > 10 µM
- IC50 (Histone deacetylase 7): Not Active
- IC50 (Histone deacetylase 4): 19.7 µM
- IC50 (Histone deacetylase 5): 26.6 µM
- IC50 [12]: 0.567 µM
- IC50 (Histone deacetylase 8): 1.54 µM
- IC50 (Histone deacetylase 11): 32.8 µM
- IC50 (Histone deacetylase 9): Not Active
- IC50 [13]: 78.3 µM
- IC50 [14]: 17.8 µM
- IC50 (Histone deacetylase 1 [15]): 13.8 µM
- inhibition (Histone deacetylase 1 [16]): inactive
